Test results from the M2OR odorant receptor database.

Legend:
Conditions in all cases: stereoisomer not certain
[1] = biological target: T1, UniProt Q8VGX8
T1 sequence (whole entry): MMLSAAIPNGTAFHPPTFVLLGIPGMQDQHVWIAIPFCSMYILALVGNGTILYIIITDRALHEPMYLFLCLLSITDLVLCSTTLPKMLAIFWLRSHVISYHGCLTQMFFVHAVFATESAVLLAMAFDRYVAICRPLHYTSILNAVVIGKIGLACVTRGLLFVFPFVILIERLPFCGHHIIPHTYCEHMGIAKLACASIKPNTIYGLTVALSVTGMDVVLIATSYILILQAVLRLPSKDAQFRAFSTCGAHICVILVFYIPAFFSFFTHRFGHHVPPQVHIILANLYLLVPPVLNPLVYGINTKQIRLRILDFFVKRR
How it was run: (§1)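 Assay methods differ from source to source, frequently being transient luciferase assays in mammalian cell lines. For each receptor–molecule pair, the label responsive (active) applies when the original authors judged the measured signal statistically different from baseline, and non-responsive (inactive) applies otherwise.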

[2] = biological target: T2, UniProt Q8VGY6
T2 sequence (whole entry): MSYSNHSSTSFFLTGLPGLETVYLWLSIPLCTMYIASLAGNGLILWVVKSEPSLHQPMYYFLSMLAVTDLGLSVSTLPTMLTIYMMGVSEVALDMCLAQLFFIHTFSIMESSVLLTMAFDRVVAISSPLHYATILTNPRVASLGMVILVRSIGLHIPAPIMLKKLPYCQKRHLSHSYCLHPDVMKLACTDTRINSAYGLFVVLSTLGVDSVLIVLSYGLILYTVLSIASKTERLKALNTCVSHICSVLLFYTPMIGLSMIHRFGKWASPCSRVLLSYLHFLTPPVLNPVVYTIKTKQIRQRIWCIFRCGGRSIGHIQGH
How it was run: as §1

[3] = biological target: T3, UniProt Q8VGZ2
T3 sequence (whole entry): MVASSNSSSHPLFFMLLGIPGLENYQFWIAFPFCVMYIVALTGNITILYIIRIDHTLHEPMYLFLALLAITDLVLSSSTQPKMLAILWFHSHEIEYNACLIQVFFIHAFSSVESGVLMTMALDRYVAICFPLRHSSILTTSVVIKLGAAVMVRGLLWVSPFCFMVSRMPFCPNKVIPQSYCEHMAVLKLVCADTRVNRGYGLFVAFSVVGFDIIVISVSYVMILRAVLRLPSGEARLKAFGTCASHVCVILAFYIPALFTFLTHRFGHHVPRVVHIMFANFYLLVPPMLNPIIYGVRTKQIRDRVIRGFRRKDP
How it was run: as §1

[4] = biological target: T4, UniProt Q8VGZ7
T4 sequence (whole entry): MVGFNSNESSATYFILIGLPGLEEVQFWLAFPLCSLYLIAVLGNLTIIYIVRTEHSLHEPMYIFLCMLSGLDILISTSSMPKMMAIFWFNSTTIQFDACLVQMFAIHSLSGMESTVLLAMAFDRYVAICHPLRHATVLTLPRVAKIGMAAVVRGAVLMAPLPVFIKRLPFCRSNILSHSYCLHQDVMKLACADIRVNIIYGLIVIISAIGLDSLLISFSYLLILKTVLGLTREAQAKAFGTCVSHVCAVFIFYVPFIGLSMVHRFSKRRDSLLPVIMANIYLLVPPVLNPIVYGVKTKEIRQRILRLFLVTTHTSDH
How it was run: as §1

[5] = biological target: T5, UniProt Q8VH10
T5 sequence (whole entry): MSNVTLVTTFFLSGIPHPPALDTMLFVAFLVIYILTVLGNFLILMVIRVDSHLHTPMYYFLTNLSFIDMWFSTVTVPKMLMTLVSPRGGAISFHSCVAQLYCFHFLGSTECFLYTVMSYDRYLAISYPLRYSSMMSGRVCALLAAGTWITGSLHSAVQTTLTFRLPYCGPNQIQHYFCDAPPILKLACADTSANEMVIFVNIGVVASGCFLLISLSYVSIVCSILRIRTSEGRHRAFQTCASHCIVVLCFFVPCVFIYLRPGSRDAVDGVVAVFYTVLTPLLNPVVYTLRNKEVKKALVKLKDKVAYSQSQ
How it was run: as §1

[6] = biological target: T6, UniProt Q8VH16
T6 sequence (whole entry): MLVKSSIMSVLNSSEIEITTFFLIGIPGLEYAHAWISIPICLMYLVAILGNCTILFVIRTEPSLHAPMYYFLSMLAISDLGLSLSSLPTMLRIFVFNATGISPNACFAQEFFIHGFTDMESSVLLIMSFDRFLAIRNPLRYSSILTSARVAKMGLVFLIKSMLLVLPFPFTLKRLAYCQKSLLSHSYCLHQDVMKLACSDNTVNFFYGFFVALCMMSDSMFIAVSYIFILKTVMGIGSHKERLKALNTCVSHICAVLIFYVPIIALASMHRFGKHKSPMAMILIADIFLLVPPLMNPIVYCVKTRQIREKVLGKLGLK
How it was run: as §1

[7] = biological target: T7, UniProt Q8VH20
T7 sequence (whole entry): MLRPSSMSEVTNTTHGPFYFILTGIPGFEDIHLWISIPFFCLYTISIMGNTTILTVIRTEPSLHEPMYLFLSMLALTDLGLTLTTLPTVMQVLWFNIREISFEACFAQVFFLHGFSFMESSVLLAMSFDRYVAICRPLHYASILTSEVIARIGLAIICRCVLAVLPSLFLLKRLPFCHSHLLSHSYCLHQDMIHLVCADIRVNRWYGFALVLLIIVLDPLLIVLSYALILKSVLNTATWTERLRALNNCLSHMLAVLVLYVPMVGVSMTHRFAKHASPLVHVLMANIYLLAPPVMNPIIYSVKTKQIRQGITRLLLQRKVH
How it was run: as §1

[8] = biological target: T8, UniProt Q8VH21
T8 sequence (whole entry): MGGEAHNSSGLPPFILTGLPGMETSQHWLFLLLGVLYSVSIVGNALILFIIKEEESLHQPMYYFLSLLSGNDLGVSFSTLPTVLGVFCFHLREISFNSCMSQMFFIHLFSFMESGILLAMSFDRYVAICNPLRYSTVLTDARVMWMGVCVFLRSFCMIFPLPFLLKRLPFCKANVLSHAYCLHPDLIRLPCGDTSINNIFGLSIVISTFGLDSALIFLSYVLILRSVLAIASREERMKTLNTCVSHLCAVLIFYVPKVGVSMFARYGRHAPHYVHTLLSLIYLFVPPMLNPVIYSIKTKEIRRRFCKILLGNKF
How it was run: as §1

[9] = biological target: T9, UniProt Q924H8
T9 sequence (whole entry): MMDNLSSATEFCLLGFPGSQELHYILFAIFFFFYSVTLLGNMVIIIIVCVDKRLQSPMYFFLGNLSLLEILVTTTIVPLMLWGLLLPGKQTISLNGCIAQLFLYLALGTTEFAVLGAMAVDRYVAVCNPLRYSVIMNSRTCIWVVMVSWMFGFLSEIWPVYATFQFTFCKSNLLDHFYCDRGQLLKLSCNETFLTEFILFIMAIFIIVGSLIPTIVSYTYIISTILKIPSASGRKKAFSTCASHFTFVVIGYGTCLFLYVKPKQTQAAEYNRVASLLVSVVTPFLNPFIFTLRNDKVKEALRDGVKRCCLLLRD
How it was run: as §1

[10] = biological target: T10, UniProt Q9EPN9
T10 sequence (whole entry): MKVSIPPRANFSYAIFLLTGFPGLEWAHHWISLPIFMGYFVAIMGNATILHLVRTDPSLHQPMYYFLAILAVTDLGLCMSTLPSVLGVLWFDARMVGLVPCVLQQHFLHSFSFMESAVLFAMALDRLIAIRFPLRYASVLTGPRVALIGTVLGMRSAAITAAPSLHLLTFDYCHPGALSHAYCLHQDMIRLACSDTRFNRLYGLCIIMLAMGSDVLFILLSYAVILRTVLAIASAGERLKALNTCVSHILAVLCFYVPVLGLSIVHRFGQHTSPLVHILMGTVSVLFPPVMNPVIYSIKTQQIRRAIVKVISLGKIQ
How it was run: as §1

[11] = biological target: UniProt Q9R0K2
How it was run: as §1

[12] = biological target: T11, UniProt Q9WU86
T11 sequence (whole entry): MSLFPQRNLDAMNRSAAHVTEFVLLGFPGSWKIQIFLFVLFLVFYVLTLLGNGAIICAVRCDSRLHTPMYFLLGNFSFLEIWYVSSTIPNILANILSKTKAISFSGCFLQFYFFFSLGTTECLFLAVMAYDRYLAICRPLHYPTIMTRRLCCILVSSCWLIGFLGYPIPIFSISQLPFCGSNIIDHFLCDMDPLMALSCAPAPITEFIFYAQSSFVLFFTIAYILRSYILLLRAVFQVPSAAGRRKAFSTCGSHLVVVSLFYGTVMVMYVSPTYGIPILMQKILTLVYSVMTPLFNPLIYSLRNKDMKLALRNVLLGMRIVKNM
How it was run: as §1

[13] = biological target: T12, UniProt Q8VH18
T12 sequence (whole entry): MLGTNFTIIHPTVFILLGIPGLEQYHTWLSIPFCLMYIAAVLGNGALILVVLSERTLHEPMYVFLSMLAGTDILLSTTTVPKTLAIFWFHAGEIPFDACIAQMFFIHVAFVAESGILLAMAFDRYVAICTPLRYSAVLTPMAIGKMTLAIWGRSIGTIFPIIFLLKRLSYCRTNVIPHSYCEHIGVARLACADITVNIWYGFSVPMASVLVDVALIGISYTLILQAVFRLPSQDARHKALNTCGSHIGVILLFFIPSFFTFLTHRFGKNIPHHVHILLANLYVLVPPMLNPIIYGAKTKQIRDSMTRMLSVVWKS
How it was run: as §1

[14] = biological target: T13, UniProt Q924X8
T13 sequence (whole entry): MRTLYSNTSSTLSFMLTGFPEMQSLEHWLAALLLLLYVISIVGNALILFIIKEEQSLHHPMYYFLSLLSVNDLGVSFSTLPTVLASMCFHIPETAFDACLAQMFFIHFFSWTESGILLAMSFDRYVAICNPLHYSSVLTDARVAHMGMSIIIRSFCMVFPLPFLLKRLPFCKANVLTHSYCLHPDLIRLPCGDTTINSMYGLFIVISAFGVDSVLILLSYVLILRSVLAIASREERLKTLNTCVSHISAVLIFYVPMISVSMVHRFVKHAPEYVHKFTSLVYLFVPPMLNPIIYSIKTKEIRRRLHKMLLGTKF
How it was run: as §1

[15] = biological target: T14, UniProt Q9WU94
T14 sequence (whole entry): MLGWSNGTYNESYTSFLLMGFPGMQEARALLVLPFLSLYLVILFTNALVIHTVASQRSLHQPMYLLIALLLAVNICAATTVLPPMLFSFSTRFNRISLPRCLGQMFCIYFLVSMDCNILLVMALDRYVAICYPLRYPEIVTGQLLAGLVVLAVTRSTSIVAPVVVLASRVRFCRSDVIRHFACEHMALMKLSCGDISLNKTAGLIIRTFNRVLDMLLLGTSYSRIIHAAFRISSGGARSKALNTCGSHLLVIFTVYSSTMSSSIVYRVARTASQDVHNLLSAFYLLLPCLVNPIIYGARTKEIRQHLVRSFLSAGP
How it was run: as §1

[16] = biological target: T15, UniProt Q9WVD7
T15 sequence (whole entry): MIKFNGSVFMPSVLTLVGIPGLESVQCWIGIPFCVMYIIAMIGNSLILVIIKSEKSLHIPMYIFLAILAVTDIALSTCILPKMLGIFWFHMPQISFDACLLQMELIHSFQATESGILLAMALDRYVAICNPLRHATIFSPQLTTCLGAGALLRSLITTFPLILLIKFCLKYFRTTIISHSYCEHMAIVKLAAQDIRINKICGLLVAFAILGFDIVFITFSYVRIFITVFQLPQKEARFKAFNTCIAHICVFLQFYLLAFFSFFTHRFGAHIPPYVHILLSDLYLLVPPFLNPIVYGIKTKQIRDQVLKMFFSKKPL
How it was run: as §1

Chain of UniProt Q9R0K2 (Q9R0K2 as listed by the source): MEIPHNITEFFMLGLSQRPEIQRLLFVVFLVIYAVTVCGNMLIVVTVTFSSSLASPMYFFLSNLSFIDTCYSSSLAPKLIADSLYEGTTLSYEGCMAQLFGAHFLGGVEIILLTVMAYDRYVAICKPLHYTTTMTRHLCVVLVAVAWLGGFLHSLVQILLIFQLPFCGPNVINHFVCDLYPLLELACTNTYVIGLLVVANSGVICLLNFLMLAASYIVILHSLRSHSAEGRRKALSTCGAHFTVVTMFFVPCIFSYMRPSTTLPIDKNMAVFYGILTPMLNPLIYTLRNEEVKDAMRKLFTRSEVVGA

Compound | odorant receptor agonist call [1] | odorant receptor agonist call [2] | odorant receptor agonist call [3] | odorant receptor agonist call [4] | odorant receptor agonist call [5] | odorant receptor agonist call [6] | odorant receptor agonist call [7] | odorant receptor agonist call [8] | odorant receptor agonist call [9] | odorant receptor agonist call [10] | odorant receptor agonist call [11] | odorant receptor agonist call [12] | odorant receptor agonist call [13] | odorant receptor agonist call [14] | odorant receptor agonist call [15] | odorant receptor agonist call [16]
O=C(c1ccccc1)c1ccccc1 | inactive | inactive | inactive | inactive | inactive | inactive | inactive | inactive | inactive | inactive | inactive | inactive | – | – | – | –
CCCCCCCCO | inactive | inactive | inactive | inactive | inactive | inactive | inactive | inactive | inactive | inactive | inactive | inactive | active | inactive | inactive | active
CC(=O)OCC=C(C)C | inactive | inactive | inactive | inactive | inactive | inactive | inactive | inactive | inactive | inactive | inactive | inactive | – | – | – | –
